Test [1] addresses T1, Retinal dehydrogenase 2 (Gallus gallus) (UniProt O93344).
T1 sequence (whole entry): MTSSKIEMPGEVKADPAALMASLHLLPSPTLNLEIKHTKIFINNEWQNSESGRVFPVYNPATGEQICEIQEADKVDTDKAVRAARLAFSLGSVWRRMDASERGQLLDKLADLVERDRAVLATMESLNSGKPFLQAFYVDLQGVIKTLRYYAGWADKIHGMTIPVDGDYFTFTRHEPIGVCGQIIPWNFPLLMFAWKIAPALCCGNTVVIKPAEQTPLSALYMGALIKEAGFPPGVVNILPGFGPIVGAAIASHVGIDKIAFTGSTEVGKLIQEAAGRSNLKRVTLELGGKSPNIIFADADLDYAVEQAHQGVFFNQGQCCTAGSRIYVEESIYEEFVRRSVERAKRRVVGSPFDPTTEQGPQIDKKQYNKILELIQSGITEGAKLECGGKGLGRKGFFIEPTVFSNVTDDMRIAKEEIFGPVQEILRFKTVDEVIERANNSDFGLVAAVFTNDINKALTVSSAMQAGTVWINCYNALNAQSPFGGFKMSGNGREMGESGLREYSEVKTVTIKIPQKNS
Description: Inhibition of N-terminal His6-tagged recombinant chick RALDH2 expressed in Escherichia coli BL21(DE3) cells at 50 nM using RAL as substrate assessed as remaining activity preincubated for 20 mins followed by compound washout by ultrafiltration and subsequent addition of substrate and measured after 30 mins in presence of NADH by fluorescence assay (reference value: 100.0 +/- 11.57%). The method in brief: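 Chick RALDH2 (91 nM) pre-incubated 20 min with 0–50 nM inhibitor. Unbound inhibitor removed by ultrafiltration before adding 250 μM retinaldehyde and 4 mM NAD+, 30 min at 37°C. NADH measured fluorimetrically. Activity expressed as % of vehicle. Triplicates; one-way ANOVA with Bonferroni test.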

Test [2] deals with T2, Aldehyde dehydrogenase, mitochondrial (Homo sapiens, UniProt P05091).
T2 sequence (P05091 whole entry): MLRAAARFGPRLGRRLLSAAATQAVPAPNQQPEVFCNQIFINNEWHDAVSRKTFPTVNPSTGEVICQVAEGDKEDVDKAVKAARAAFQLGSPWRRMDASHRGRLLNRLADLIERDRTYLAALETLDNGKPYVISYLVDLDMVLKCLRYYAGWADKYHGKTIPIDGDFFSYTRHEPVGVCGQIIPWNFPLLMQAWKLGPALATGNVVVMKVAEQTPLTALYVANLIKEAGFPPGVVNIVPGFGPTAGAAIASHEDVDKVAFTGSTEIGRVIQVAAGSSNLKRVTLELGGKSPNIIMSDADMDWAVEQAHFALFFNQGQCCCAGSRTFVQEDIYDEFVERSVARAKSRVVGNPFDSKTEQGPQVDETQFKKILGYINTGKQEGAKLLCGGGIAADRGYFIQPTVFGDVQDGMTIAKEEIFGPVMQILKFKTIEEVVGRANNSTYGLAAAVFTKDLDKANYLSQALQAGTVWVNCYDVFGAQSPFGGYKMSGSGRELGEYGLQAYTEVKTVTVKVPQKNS
Description: Inhibition of N-terminal His6-tagged recombinant human mitochondrial ALDH2 using propionaldehyde as substrate measured after 30 mins in presence of NADH by Morrison's plot analysis.

In test [3] the target is T3, Aldehyde dehydrogenase 1A1 (Gallus gallus, UniProt P27463).
T3 sequence (P27463 whole entry): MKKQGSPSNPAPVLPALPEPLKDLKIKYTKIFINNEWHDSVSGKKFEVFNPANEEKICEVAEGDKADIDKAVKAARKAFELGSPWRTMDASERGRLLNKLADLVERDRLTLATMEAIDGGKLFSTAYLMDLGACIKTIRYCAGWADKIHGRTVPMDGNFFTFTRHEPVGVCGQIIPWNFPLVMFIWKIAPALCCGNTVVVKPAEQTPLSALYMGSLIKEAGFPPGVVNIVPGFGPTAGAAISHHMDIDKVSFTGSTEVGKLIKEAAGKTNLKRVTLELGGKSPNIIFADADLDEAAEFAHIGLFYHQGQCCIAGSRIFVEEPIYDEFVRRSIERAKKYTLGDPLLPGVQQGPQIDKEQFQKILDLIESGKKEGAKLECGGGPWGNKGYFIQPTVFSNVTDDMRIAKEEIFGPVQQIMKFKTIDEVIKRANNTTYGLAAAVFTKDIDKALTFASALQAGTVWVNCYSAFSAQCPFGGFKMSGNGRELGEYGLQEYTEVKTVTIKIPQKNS
Description: Inhibition of N-terminal His6-tagged recombinant chick RALDH1 expressed in Escherichia coli BL21(DE3) cells using RAL as substrate preincubated for 20 mins followed by substrate addition and measured after 30 mins in presence of NADH by fluorescence assay. The method in brief: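 Purified His-tagged recombinant enzyme in dialysis buffer with 2 mM DTT. Amounts were chick RALDH1 2 μg (0.358 μM), chick RALDH2 0.5 μg (0.091 μM), chick RALDH3 2 μg (0.355 μM) and human RALDH2 1 μg (0.176 μM). Enzyme pre-incubated 20 min at 37°C with 0–10 μM inhibitor in DMSO. Reaction started with final 4 mM NAD+ in pyrophosphate pH 8.2 buffer plus 250 μM retinaldehyde, 30 min at 37°C. NADH read fluorimetrically (Ex/Em 540/590) against a standard curve. Triplicates, 3–5 experiments.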

Test [4] deals with T1, Retinal dehydrogenase 2 (Gallus gallus). Description: Inhibition of N-terminal His6-tagged recombinant chick RALDH2 expressed in Escherichia coli BL21(DE3) cells at 250 nM using RAL as substrate assessed as remaining activity preincubated for 40 mins followed by all-trans-retinaldehyde and substrate addition measured after 30 mins in presence of NAD+ by fluorescence assay. The method in brief: (§1)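 Chick RALDH2 (91 nM) pre-incubated with 250 nM inhibitor for 0–80 min at 37°C, alone or with 250 μM retinaldehyde or 250 μM NAD+. Reaction then started with the missing substrate and/or cofactor (250 μM retinaldehyde, 4 mM NAD), 30 min at 37°C. Fluorimetric NADH; % activity remaining. Triplicates.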

Test [5] has the same target. Description: Inhibition of N-terminal His6-tagged recombinant chick RALDH2 expressed in Escherichia coli BL21(DE3) cells up to 500 nM using RAL as substrate assessed as inactivation rate constant preincubated up to 40 mins followed by substrate addition and measured after 30 mins in presence of NADH by fluorescence assay. Put shortly: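 Chick RALDH2 pre-incubated 10, 20 and 40 min with 0–500 nM inhibitor, then assayed with retinaldehyde/NAD+ by fluorimetric NADH. kobs taken from linear regression of log % activity remaining versus pre-incubation time. KI and kinact obtained by nonlinear regression of kobs versus inhibitor concentration.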

Test [6] deals with T2, Aldehyde dehydrogenase, mitochondrial. Description: Inhibition of N-terminal His6-tagged recombinant human mitochondrial ALDH2 using propionaldehyde as substrate preincubated for 20 mins to 1 hr followed by substrate addition and measured for 5 mins in presence of NADH by spectrophotometric assay.
The target of test [7] is T1, Retinal dehydrogenase 2 (Gallus gallus). Put plainly: Inhibition of N-terminal His6-tagged recombinant chick RALDH2 expressed in Escherichia coli BL21(DE3) cells at 250 nM using RAL as substrate assessed as enzyme recovery preincubated with compound and 250 uM NAD+ up to 80 mins and measured after 30 mins in presence of NAD+ by fluorescence assay. Set-up: scale not given: the % may be the effect or the level left. Put shortly:
as §1

What is called IC50 is the point on the concentration scale where inhibition reaches its midpoint. Turning to `CC1=C(/C=C/C(C)=C/C=C/C(C)=C/C(=O)C(Cl)Cl)C(C)(C)CCC1`, the Activity in test [1] was 23%; in test [4], 16.3%; in test [7], 52 to 65%. In addition, the Ki entry in test [2] is recorded as “Not Active”. Further, the results for the concentration for half-maximal inhibition (IC50) in test [3] and in test [6] were 435 nM and “Not Active”, respectively. Besides, in test [5], the Kinact is 0.0159 min⁻¹.

(Values after ChEMBL document CHEMBL4261642, “Design, synthesis, and ex vivo evaluation of a selective inhibitor for retinaldehyde dehydrogenase enzymes” (Bioorg Med Chem, 2018).)
